Assay results taken from ChEMBL document CHEMBL2331342, “Synthesis, in vitro antiplatelet activity and molecular modelling studies of 10-substituted 2-(1-piperazinyl)pyrimido[1,2-a]benzimidazol-4(10H)-ones” (Eur J Med Chem, 2013).

Key:
Assay type in all cases: functional, cell-free
[1] = Antiplatelet activity against collagen collagen-induced platelet aggregation in human plasma preincubated for 2 mins before addition of inducer by turbidimetric method
Summary of the method: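 Platelet-rich plasma prepared from healthy volunteers' blood in 130 mM trisodium citrate (9:1), centrifuged 100 g, 30 min. After 2 min at 37 °C with compound or DMSO, bovine tendon collagen added (final 5.0 μg/mL). Born turbidimetric method, light transmission at 3 min. IC50 derived from inhibition–concentration curve (≥5 concentrations) relative to solvent control; mean ±SD, ≥5 platelet batches.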

[2] = Antiplatelet activity against collagen A23187-induced platelet aggregation in human plasma preincubated for 2 mins before addition of inducer by turbidimetric method
Summary of the method: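 Human PRP from citrated blood of healthy volunteers (9:1 with 130 mM trisodium citrate, spun 100 g 30 min). Preincubated with compound or DMSO 37 °C 2 min, then A23187 added (final 20.0 μM). Born turbidimetric aggregometry; light transmission at 3 min. At least five concentrations; IC50 from inhibition–concentration curve versus solvent control, mean ±SD of at least five platelet batches.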

[3] = Antiplatelet activity against collagen ADP-induced platelet aggregation in human plasma preincubated for 2 mins before addition of inducer by turbidimetric method
Summary of the method: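 Citrated PRP (blood:130 mM trisodium citrate 9:1, centrifuged 100 g for 30 min) from healthy human donors. Compound or DMSO preincubation at 37 °C for 2 min before ADP (final 5.0 μM). Turbidimetric (Born) read of light transmission after 3 min. IC50 from ≥5-concentration inhibition curve against solvent control; mean ±SD over at least five platelet batches.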

| Compound | IC50 [1] | IC50 [2] | IC50 [3] |
| --- | --- | --- | --- |
| O=c1cc(N2CCNCC2)nc2n(Cc3ccccc3)c3ccccc3n12 | 27 µM | 143 µM | 90 µM |
| CC(c1ccccc1)n1c2ccccc2n2c(=O)cc(N3CCNCC3)nc12 (stereo not drawn) | 172 µM | 175 µM | 163 µM |
| CSCn1c2ccccc2n2c(=O)cc(N3CCNCC3)nc12 | 31 µM | 60 µM | 26 µM |
| O=c1cc(N2CCNCC2)nc2n(Cc3ccccn3)c3ccccc3n12 | 30 µM | 38 µM | 19 µM |
| O=c1cc(N2CCNCC2)nc2n(Cc3ccncc3)c3ccccc3n12 | 21 µM | 32 µM | 15 µM |
| COc1c(C)cnc(Cn2c3ccccc3n3c(=O)cc(N4CCNCC4)nc23)c1C | 49 µM | 56 µM | 33 µM |
| O=c1cc(N2CCNCC2)nc2n(CCN3CCCC3)c3ccccc3n12 | 28 µM | 42 µM | 16 µM |
| CCN(CC)c1cc(=O)n2c3ccccc3n(CC)c2n1 | 75 µM | > 1000 µM | > 1000 µM |
| CCN(CC)c1cc(=O)nc2n(CC)c3ccccc3n12 | 75 µM | 415 µM | > 1000 µM |
| CCn1c2ccccc2n2c(=O)cc(N3CCNCC3)nc12 | 55 µM | 206 µM | 127 µM |
| CCCn1c2ccccc2n2c(=O)cc(N3CCNCC3)nc12 | 50 µM | 50 µM | 62 µM |
| CC(C)n1c2ccccc2n2c(=O)cc(N3CCNCC3)nc12 | 77 µM | 142 µM | 116 µM |
| CC(=O)Oc1ccccc1C(=O)O [ASPIRIN] | 183 µM | > 1000 µM | > 1000 µM |
| O=C1CCc2cc(OCCCCc3nnnn3C3CCCCC3)ccc2N1 [CILOSTAZOL] | 40 µM | 109 µM | 73 µM |

Compounds with a lower IC50 [1], results first:

| IC50 [1] | IC50 [2] | IC50 [3] | Compound |
| --- | --- | --- | --- |
| 8.8 µM | 13 µM | 3.6 µM | O=c1cc(N2CCNCC2)nc2oc3ccc(Cl)cc3n12 |
| 15 µM | 75 µM | 53 µM | O=c1cc(N2CCNCC2)nc2n(CCc3ccccc3)c3ccccc3n12 |
| 9 µM | 23 µM | 15 µM | O=c1cc(N2CCNCC2)nc2n(Cc3cccnc3)c3ccccc3n12 |
| 8 µM | 41 µM | 36 µM | CN(C)CCn1c2ccccc2n2c(=O)cc(N3CCNCC3)nc12 |
| 13 µM | 13 µM | 16 µM | CCN(CC)CCn1c2ccccc2n2c(=O)cc(N3CCNCC3)nc12 |
| 15 µM | 11 µM | 12 µM | O=c1cc(N2CCNCC2)nc2n(CCN3CCOCC3)c3ccccc3n12 |
| 12 µM | 14 µM | 11 µM | Cc1[nH]c(=O)c(C#N)cc1-c1ccncc1 [MILRINONE] |
